# High-throughput results: PubChem, several laboratories
# In the library only some 1.8% were active in any assay of this set; here they are far more common.
# Ins promoter up: MIN6 insulin promoter up-regulation; z-score at 5 µM; AID 1625; MIN6 insulin promoter-GFP reporter, high-content imaging; stronger effect = higher value; hit rate 0.3% among 190,000;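 active means z-score above 3 at 5 µM with at least 500 cells counted in the well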
# p47phox inh: p47phox (human) inhibition | P14598 | p47phox/p22phox peptide binding, fluorescence polarization, 2 h | inhibition, % at 24.7 µM | hit rate 0.53% among 220,000 | AID 1274;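 active means inhibition above about 30%, limit read from the data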;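 further: 0% = p47phox with labelled peptide and 100% = labelled peptide alone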
# TNAP inh noacc: inhibitors of human TNAP without phosphate acceptor; P05186; purified TNAP, CDP-star luminescence, 30 min; inhibition, % at 20 µM; hit rate 0.26% among 200,000;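 active means tissue-nonspecific alkaline phosphatase inhibition above about 50% at 20 µM in the single-dose screen, limit read from the data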;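 further: 0% = DMSO negative control and 100% = EDTA positive control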
# Target sequence (P05186 whole entry, looked up): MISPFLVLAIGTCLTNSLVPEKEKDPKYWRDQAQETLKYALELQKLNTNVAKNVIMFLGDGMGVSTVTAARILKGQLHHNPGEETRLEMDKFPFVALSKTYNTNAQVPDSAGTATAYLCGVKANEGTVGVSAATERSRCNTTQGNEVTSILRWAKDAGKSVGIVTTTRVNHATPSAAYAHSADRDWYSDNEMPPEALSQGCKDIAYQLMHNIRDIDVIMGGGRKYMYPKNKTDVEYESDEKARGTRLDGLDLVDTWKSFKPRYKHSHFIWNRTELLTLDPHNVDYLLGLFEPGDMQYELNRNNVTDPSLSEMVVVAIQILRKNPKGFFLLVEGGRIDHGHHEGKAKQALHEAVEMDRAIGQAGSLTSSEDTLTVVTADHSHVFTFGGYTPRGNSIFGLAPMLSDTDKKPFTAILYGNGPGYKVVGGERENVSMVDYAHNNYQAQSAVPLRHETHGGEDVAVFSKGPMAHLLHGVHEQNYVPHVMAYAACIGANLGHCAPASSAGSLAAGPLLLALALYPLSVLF
# TNAP inh hiacc: TNAP (human) inhibition, high acceptor; inhibition, % at 20 µM; P05186; purified TNAP, CDP-star luminescence, 1 M DEA; hit rate 0.03% among 200,000;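 active means over 50% inhibition of tissue-nonspecific alkaline phosphatase at 20 µM in the single-dose screen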;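 further: plate controls were DMSO wells for no effect and EDTA-quenched wells as full inhibition for full effect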
# Autophagy mod: alters autophagy in cells; MEF GFP-LC3 puncta imaging; test concentration mostly 10 µM; calls only at 10 µM (by protocol); hit rate 0.98% among 190,000; AID 463193;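 active means percentage of spot-positive cells more than 3 SD above its plate mean, without a fluorescence outlier flag or 80% toxicity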;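 further: spot-positive cell cutoff set from DMSO-treated cells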
# TNAP act hi DEA: activators of human TNAP at high phosphate acceptor concentration | AID 1136 | P05186 | 200,000 tested, under 10 active | purified TNAP, CDP-star luminescence, 1 M DEA, 30 min; stronger effect = higher value; 0 = EDTA background, 1 = DMSO-only activity | activation factor at 20 µM;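 active means activation factor at least 2 at 20 µM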
#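 Assay system: human TNAP; Input: enzyme diluted 1/800 final; Reagent: CDP-star luminogenic substrate at 100 µM final; Timing: 30 min, room temperature; Signal: luminescence; Evaluation: TNAP activation factor scaled between EDTA and DMSO control wells.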
# * marks the source's active call; other numbers are inactive results; i = inactive; u = inconclusive; x = not tested or not shown; + = active, no number.
SMILES,Ins promoter up,p47phox inh,TNAP inh noacc,TNAP inh hiacc,Autophagy mod,TNAP act hi DEA
CCN1C(=O)C(CC(=O)N2CCN(C(c3ccccc3)c3ccccc3)CC2)N(CC)C1=O (stereo unspecified),0.47,-16,-7,0,+,1
Cc1ccccc1NC(=S)NCCO,1,-7,-2,0,+,1
CC(C)Cn1c(-c2ccccc2F)n[nH]c1=S,1.3,4,52*,-10,i,1.1
CCn1c(C)cc(/C=C2\NC(=O)N(CC(=O)Nc3cccc(C)c3)C2=O)c1C,1.4,6,-5,1,i,1
Cc1ccc(C(=O)NC2CCCCC2)cc1,-0.45,12,-10,-3,i,1
[O-]/C(=C(\C(=S)NCc1ccccc1)[n+]1ccccc1)c1ccc(Cl)s1,0.04,-12,-10,-4,i,1
CCc1ccc(OCC(=O)NC(=S)Nc2ccc(F)cc2)c(Br)c1,-0.78,0,-10,-6,i,1.1
CCN1C(=O)/C(=C\c2cccn2-c2ccc([N+](=O)[O-])cc2)N(CC)C1=S,0.19,-4,-13,0,i,1
CCOC(=O)c1ccc(NC(=O)CSc2nnc(Cn3c(=O)sc4ccccc43)n2C)cc1,x,+,-10,-4,i,1
c1ccc(CNc2nc(NCc3ccccc3)c3ccccc3n2)cc1,-2.3,88*,x,x,x,x
CC1(C)OC1COc1c2ccoc2cc2oc(=O)ccc12 (stereo unspecified),-0.44,3,-12,-8,i,1.1
CCOC(=O)C1(CC/C(C)=N\NC(N)=O)CC(C)(C)OC1=O (stereo unspecified),x,-3,-9,2,+,1
COc1ccc(Br)cc1CNC(=O)Nc1cccs1,-0.66,98*,-10,-2,i,1
O=c1cc(-c2cccc3ccccc23)[nH][nH]1,x,-13,69*,48,i,0.5
CCN1/C(=C\C=C2\C(=O)N(c3ccccc3)C(=S)N2C)Sc2ccccc21,x,23,35,40,i,0.6
COc1ccc(-c2cc(C(F)(F)F)c(C#N)c(SCC(=O)Nc3ccccc3C#N)n2)cc1,0.35,-11,-6,-3,+,1
OC(COC(c1ccc(Cl)cc1)c1ccc(Cl)cc1)CN1CCCC1 (stereo unspecified),-0.68,-12,-9,-3,+,1
COc1ccc(-c2nc(C)c(C(C)=O)n2O)cc1OC,0.3,-14,-1,0,+,1
CCCN1C(=O)/C(=C\C=C2/Sc3ccccc3N2CC)SC1=S,0.32,77*,22,6,i,0.9
CC(=O)NC1CCN(C(=O)N2CCCC2)CC1,0.02,-7,-18,-12,+,1.1
Cc1cccc(C)c1NC(=S)NCCc1ccc(O)c(O)c1,0.04,-9,60*,1,i,1
O=c1c2c3c(sc2nc2n1CCC2)CCCCC3,-0.3,-19,-5,-1,+,1
Cc1c(C(=O)Cc2ccccc2)n(C)c2ccccc12,0.04,-11,-12,-3,i,1
Cc1c(CCOC(=O)CC23CC4CC(CC(C4)C2)C3)sc[n+]1Cc1ccccc1,-2.3,-4,-2,36,i,0.6
Cc1cc[n+](-c2nc3ccccc3nc2[N-]S(=O)(=O)c2ccccc2)cc1,-0.63,-8,-14,-1,i,1
SMILES,Ins promoter up,p47phox inh,TNAP inh noacc,TNAP inh hiacc,Autophagy mod,TNAP act hi DEA
COc1ccccc1OCC(O)Cn1c(=N)n(Cc2ccccc2)c2ccccc21 (stereo unspecified),u,-3,-1,-3,+,1
CCCNC(=O)N1CCC(C(=O)c2ccc(Cl)cc2)CC1,3.8*,-8,-6,-1,i,1
CCOC(=O)N1CCN(c2cc(NCCO)c([N+](=O)[O-])c3nonc23)CC1,-1.9,-1,2,6,i,0.9
CCn1c2ccccc2c2cc(CN3CCN(S(=O)(=O)Cc4ccccc4)CC3)ccc21,-0.17,-1,-20,-8,i,1.1
Nc1nc2n(n1)C(c1ccco1)CC(c1ccccc1)N2 (stereo unspecified),x,46*,-13,-4,i,1
CCCN1C=CC(=C/C=C(\C#N)C(=O)OCC)C=C1,x,-8,26,30,i,0.7
